Assay results reported in paper PMC11094418 (Clinical Cancer Research, 2024).

Assays:
[1] = tested on: HCT116 KRAS-mutant colorectal cancer xenograft model; assay: HCT116 xenograft in Balb/c nude mice; type: in vivo; conditions: 42 days
Procedure, shortened: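 Female Balb/c nude mice aged 6–9 weeks, inoculated subcutaneously with 5 million HCT116 cells and randomized at 100–150 mm3. Groups received vehicle, oral test compound (0.5% methylcellulose + 0.1% Tween80 suspension), an i.p. chemotherapy agent in saline, or the combination for 42 days. Tumor volume and body weight were measured twice weekly. Mean ± SEM, n=7–8/group.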

[2] = tested on: DLD1 isogenic KRAS^WT/G13D (KRAS MUT) and KRAS^WT/− (KRAS WT) colorectal cancer cells; assay: proliferation assay, cell viability by CellTiterGlo; type: cell-based; conditions: 72 hours, Fig. 1A
[3] = tested on: DLD1 isogenic KRAS^WT/G13D (KRAS MUT) and KRAS^WT/− (KRAS WT) colorectal cancer cells; assay: analysis of mitotic cells by flow cytometry; type: cell-based; conditions: 100 nmol/L, 24 hours, Fig. 1B
[4] = phase Ib safety: onvansertib-related AEs; type: in vivo, human; conditions: all dose levels
Procedure, shortened: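 Oral test compound was dose-escalated (3+3 design; 12, 15, 18 mg/m2) on days 1–5 and 15–19 of 28-day cycles. It was given with FOLFIRI and bevacizumab 5 mg/kg i.v. on days 1 and 15. Patients receiving ≥1 dose were evaluable. AEs were graded by NCI CTCAE v4.03, investigators assigned causality, and data were summarized descriptively.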

[5] = phase Ib pharmacokinetics, plasma, day 5 of cycle 1, LC/MS-MS; type: in vivo, human
Procedure, shortened: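 Oral test compound was given on days 1–5 and 15–19 of 28-day cycles with FOLFIRI/bevacizumab. Blood was drawn on cycle 1 day 5 at predose and at 1, 2, 3, 4, 8, 24, 48 and 72 h postdose. Plasma drug concentrations were measured by LC/MS-MS, and pharmacokinetic parameters were calculated from these.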

[6] = cited from earlier work

CCc1c2c(nc3ccc(OC(=O)N4CCC(N5CCCCC5)CC4)cc13)-c1cc3c(c(=O)n1C2)COC(=O)[C@]3(O)CC [irinotecan, reference compound]
tumor growth compared with the vehicle-treated group ([1]; intraperitoneally, 5 mg/kg, twice a week): significantly reduced tumor growth

CN1CCN(c2ccc(OC(F)(F)F)c(Nc3ncc4c(n3)-c3c(c(C(N)=O)nn3CCO)CC4)c2)CC1 [onvansertib]
cell death in DLD1 KRAS MUT cells compared with KRAS WT cells [2]: increased | mitotic arrest in DLD1 KRAS MUT cells compared with KRAS WT cells [3]: increased | tumor growth compared with the vehicle-treated group ([1]; oral, 45 mg/kg, daily): significantly reduced tumor growth | G3/G4 neutropenia, patients [4]: 28% | diarrhea, patients [4]: 50% | fatigue, patients [4]: 44% | nausea, patients [4]: 50% | number of onvansertib-related G3 or G4 AEs [4]: 15 | vomiting, patients [4]: 22% | AUC0–24 ([5]; 12 mg/m^2, mean ± SD): 2,020 ± 880 ng/mL.hours | Cmax ([5]; 12 mg/m^2, mean ± SD): 163 ± 82 ng/mL | Tmax ([5]; 12 mg/m^2, mean ± SD): 5.29 ± 8.32 h | t1/2 ([5]; 12 mg/m^2, mean ± SD): 13.8 ± 2.1 h | AUC0–24 ([5]; 15 mg/m^2, mean ± SD): 1,520 ± 650 ng/mL.hours | Cmax ([5]; 15 mg/m^2, mean ± SD): 169 ± 64 ng/mL | Tmax ([5]; 15 mg/m^2, mean ± SD): 1.80 ± 0.84 h | t1/2 ([5]; 15 mg/m^2, mean ± SD): 13.9 ± 4.3 h | AUC0–24 ([5]; 18 mg/m^2, mean ± SD): 2,290 ± 730 ng/mL.hours | Cmax ([5]; 18 mg/m^2, mean ± SD): 191 ± 25 ng/mL | Tmax ([5]; 18 mg/m^2, mean ± SD): 2.40 ± 1.20 h | t1/2 ([5]; 18 mg/m^2, mean ± SD): 13.8 ± 2.3 h | terminal half-life in plasma ([5]; all dose levels): around 14 hours | human half-life ([6]; oral): approximately 24 hours | dose-limiting toxicities (DLT) ([6]; single agent, 6, 12, and 24 mg/m^2/day for 5 out of 21 days): no dose-limiting toxicities
